Lipid droplet – modulators of hepatic lipid droplet formation. AML12 mouse hepatocytes, oleate lipid droplets, BODIPY imaging. 0.4% of 240,000 active. inhibition, % at 6.5 µM;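 active means lipid droplet intensity inhibited by at least 50%, with more than 500 cells counted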
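Material: mouse AML12 hepatocyte cell line, fixed after treatment; Timing: compound with oleate, overnight; Technique: high-content imaging of BODIPY-stained droplets and DAPI nuclei; Probe or stimulus: oleate, 100 µM final; Dosing: compound at 6.5 µM only.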
CHOP inhibitor – CHOP inhibition in unfolded protein response. 3.8% of 220,000 active. CHO-K1 CHOP-promoter luciferase, tunicamycin-induced, 15-18 h. inhibition, % at 10 µM;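 active means compounds that reduced the stress-induced luciferase reporter signal by more than about 70% of percent inhibition, limit read from the data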
ANO1 activ – activates or potentiates the mouse TMEM16A chloride channel; HEK293 TMEM16A/YFP-H148Q/I152L, iodide quench fluorescence; active compounds read low; AID 623877; 0.3% of 340,000 active; B-score at 10 µM;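 active means fluorescence-ratio B-score plate-corrected deviation score at least 3 library SD below zero, with starting fluorescence score within 5 deviations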;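 further: channel opened by trigger with iodide after compound preincubation; score built on the fluorescence ratio of max minus min over baseline; more negative score means more quench and so TMEM16A activation or potentiation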
XBP1 UPR activ – adaptive UPR (XBP1) activation | CHO-XBP1 luciferase reporter, IRE1-XBP1 UPR activation, luminescence; percent of tunicamycin response, DMSO as zero | AID 463104 | activation, % at 20 µM | 0.33% of 330,000 active;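 active means versus positive control, 20 µM dose yields 30% or more activation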
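Test system: CHO-XBP1 luciferase reporter cells | Buffer or medium: Serum-containing F12 medium, 10% FBS | Schedule: 6 h compound exposure at 37 °C, 5% CO2 | Detection: Steady-Glo luciferase glow luminescence, 10 min after reagent addition | Read-out basis: Activation, % of tunicamycin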
ANO1 block – inhibitors of mouse TMEM16A calcium-activated chloride channel; Q8BHY3; normalized B-score (activity score, 25-100; higher = stronger inhibition) at 10 µM; 1.2% of 310,000 active; AID 588511; HEK293 TMEM16A/YFP iodide influx fluorescence, ionomycin;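 active means ratio plate-corrected score three or more library SD toward inhibition, starting fluorescence score within five deviations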;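 further: score derived from kinetic fluorescence span divided by baseline fluorescence per well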
CHOP UPR activ – activators of apoptotic arm of unfolded protein response (CHOP); CHO-CHOP luciferase reporter, UPR activation, luminescence; percent of tunicamycin response over DMSO baseline; activation, % at 10 µM; 0.34% of 330,000 active;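 active means at 10 µM dose, activation of 40% or more, normalized to positive control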
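System: CHO CHOP reporter cells. Amount: 500 cells per well. Buffer or medium: F12 medium, 10% FBS. Compound dosing: one dose, 10 µM in 0.5% DMSO. Incubation: 6 h compound exposure at 37 °C after overnight seeding. Technique: Steady-Glo luciferase luminescence. Benchmarks: tunicamycin and DMSO controls.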
Hits are given with their value; n = inactive; x = no result given. Compounds with a hit are over-represented: about 4.2% of the library has one in this group of screens.

SMILES	Lipid droplet	CHOP inhibitor	ANO1 activ	XBP1 UPR activ	ANO1 block	CHOP UPR activ
COc1cccc(NC(=O)CCNC(=O)Cn2ccc3ccccc3c2=O)c1	n	n	n	n	n	n
CCCOc1ccc2c(c1)C(=NN=C(N)N)c1cc(OCCC)ccc1-2	x	x	n	n	n	n
Cc1ccc(/C=C/C(=O)N2CCc3ccccc3C2)cc1	n	72	n	n	n	n
Cc1ccc(C)c(OCCC(=O)OCC(=O)NC(=O)NC2CCCC2)c1	x	x	n	n	n	n
Cc1nn(Cc2ccc(Cl)cc2)c(=O)n1N(C)c1ncc(C(F)(F)F)cc1Cl	n	80.7	n	n	n	n
COc1ccc(NS(=O)(=O)c2cccc(C(=O)NNC(=O)CNC(=O)c3ccco3)c2)cc1	n	x	n	n	n	n
COC(=O)CSc1nc(C)c(C(C)=O)cc1C#N	n	n	n	n	n	n
Cc1cc(NC(=O)CSc2nc(CCC3CCCC3)nc3ccccc23)no1	n	n	n	n	n	n
CCN(CC)S(=O)(=O)c1cc([N+](=O)[O-])ccc1N=Nc1c(O)[nH]c2ccccc12	n	75	n	x	n	x
Cc1ccc2[nH]c(O)c(N=Nc3ccccc3[N+](=O)[O-])c2c1	x	x	n	x	x	x
CCOc1ccc(C(=O)COC(=O)c2nn(CC)c(=O)c3ccccc23)cc1	x	x	n	n	x	n
C/C(=N\NC(=O)c1ccccc1Cl)c1ccccn1	n	x	n	n	n	n
COC(=O)CSc1ncnc2c1cnn2Cc1ccccc1	x	n	n	n	n	n
O=C1/C(=C/c2ccccc2)NC(=S)N1C(c1ccccc1)c1ccccc1	n	88.7	n	n	n	n
CC(C)CN(CC(C)C)C(=O)Cc1coc2ccc3ccccc3c12	n	n	n	n	25	n
Cc1cccc(NC(=O)c2nc[nH]c2C(=O)N[C@@H](Cc2ccccc2)C(=O)OC(C)(C)C)c1	n	74	n	n	n	n
CC1C(=O)N2CCCc3cc(NC(=O)C(=O)NCc4ccccn4)cc1c32 (stereo not given)	x	x	n	n	n	n
N#CC1=C(N)NC(SCc2ccc(Cl)cc2)=C(C#N)C12CCCCC2	n	n	n	n	100	n
O=C(O)CCc1ccc(-c2cccs2)n1CCc1ccccc1	n	n	n	n	n	n
CN(C)CCn1c2ccccc2c2nc3ccc([N+](=O)[O-])cc3cc21	n	n	n	n	n	n
CCC(=O)Nc1cc2nn(-c3ccc(C)cc3)nc2cc1C	n	91.4	n	n	n	n
N#CC1=C(N)NC(SCc2ccc(Br)cc2)=C(C#N)C12CCCCC2	n	93	n	n	100	n
COc1cc(/C=C2/SC(=S)N(c3c(C)n(C)n(-c4ccccc4)c3=O)C2=O)ccc1O	n	n	-8.1	n	n	n
O=C(CCC(=O)c1cccs1)NCc1cccc(C(F)(F)F)c1	x	x	n	n	n	n
COc1ccccc1N1CCN(CCNC(=O)Nc2cccc(C)c2C)CC1	n	n	n	n	25	n
SMILES	Lipid droplet	CHOP inhibitor	ANO1 activ	XBP1 UPR activ	ANO1 block	CHOP UPR activ
COc1ccc(N2C(=O)CSC2c2ccc(F)c(F)c2)cc1 (stereo not given)	n	x	-8.5	n	n	n
O=C(Nc1ccc2c(c1)OCO2)C1CC(c2ccc(Cl)cc2)=NO1 (stereo not given)	x	n	n	n	100	n
COc1ccccc1-n1c(SCc2cc(=O)oc3cc(O)ccc23)nc2ccccc2c1=O	n	n	n	n	n	n
CN1CCN(C2=CC3=CC(=C(C#N)C#N)CCC3CC2)CC1 (stereo not given)	n	n	-41	x	x	x
COc1ccc(-c2noc(CCC(=O)N3CCN(c4cccc(C)c4C)CC3)n2)cc1	x	x	x	n	x	n
Cc1cc([N+](=O)[O-])ccc1NC(=O)C[n+]1ccc(N(C)C)cc1	n	n	n	n	n	n
CCCCn1c(=O)[nH]c2nc3cc(NC(C)=O)ccc3nc2c1=O	n	n	n	n	n	n
O=C(O)c1ccccc1Nc1cccc(OCc2ccc3ccccc3n2)c1	x	n	n	n	100	n
CCOc1ccc(S(=O)(=O)N(CC(=O)N/N=C/c2cccs2)c2ccc(C)cc2)cc1	n	76	n	n	n	n
CCN(CC)S(=O)(=O)c1ccc(N/N=C/c2ccc(O)cc2O)nc1	n	83.1	n	n	n	n
O=C(CNc1cccc(Cl)c1)c1ccc(Cl)cc1	x	74.9	n	n	n	n
CCS(=O)(=O)n1nc(-c2ccc(Cl)cc2)nc1SCc1ccccc1	n	n	x	n	25	n
CO/N=C(\Cn1ncc(NC2CCCCC2)c(Br)c1=O)c1ccc(Cl)cc1	n	84	n	n	n	n
COc1ccc(NC(=O)COC(=O)C2CCN(S(=O)(=O)c3ccccc3)CC2)cc1Cl	x	x	n	n	n	n
COC(=O)c1cc(NC(=O)Nc2cccc(Cl)c2)ccc1Cl	x	95	n	n	n	n
O=C(CN1CCN(c2ccccc2)CC1)Nc1scc2c1c(=O)oc1ccccc12	n	n	n	n	n	n
CCN1C(=O)/C(=C2\SC(=S)N(CC3CCCO3)C2=O)c2ccccc21 (stereo not given)	n	n	x	x	x	x
CCOC(=O)C1=C(c2ccccc2)NC(SCC(=O)Nc2cccc(C)c2)=C(C#N)C1c1ccco1 (stereo not given)	x	99	n	n	n	n
Cc1ccc(OCCn2c(NC(=O)c3ccco3)nc3ccccc32)cc1	n	n	n	n	n	n
OC(COCC1CC=CCC1)Cn1cnc2ccccc21 (stereo not given)	n	n	x	n	n	n
Cc1ccccc1C1c2[nH]c3ccccc3c2CCN1Cc1cccn1-c1ncccn1 (stereo not given)	n	n	n	n	n	n
Cc1ccc2oc(=O)c3cnn(CC(=O)Nc4cc(-c5cccc(F)c5)no4)c3c2c1	n	96	n	n	n	n
O=C(Nc1ccc([N+](=O)[O-])cc1Cl)c1cc(Cl)ccc1O	x	n	n	n	100	n
O=C(O)CCSc1nnc(-c2ccc3c(c2)OCO3)o1	x	86	n	n	n	n
Cc1cc(C)cc(NC(=S)Nc2ccc(Cl)c(Cl)c2)c1	n	n	-9.6	n	100	n
CCc1cc(C(=O)N2CCCC(C(=O)c3cccc4ccccc34)C2)n(C)n1 (stereo not given)	n	n	n	n	25	n
COc1ccc(C)cc1NC(=O)CCCN1C(=O)CN(C)C1=O	x	x	n	n	x	n
CC(C)(C)c1cc(CN2CCCCC2)cc(C(C)(C)C)c1O	n	n	x	n	n	n

Screens: PubChem BioAssay, several laboratories
